The target of data set [1] is E3 ubiquitin-protein ligase XIAP (Homo sapiens, UniProt P98170). The experiment in a line: Inhibition of XIAP BIR3 (241 to 356 residues) (unknown origin) incubated for 60 mins by fluoresceinated modified SMAC peptide based fluorescence polarization assay. In general terms: Fluorescence polarisation rises when a labelled molecule tumbles more slowly, as on binding a larger partner.

A short description of data set [2]: Inhibition of XIAP BIR2 (124 to 240 residues) C202A/C213G mutant (unknown origin) incubated for 60 mins by biotinylated SMAC peptide Alpha-screen assay. More on the design: species or system Homo sapiens. (Bead proximity is the source of the signal in Alpha formats.)
Data set [3] is described as follows: Antiproliferative activity against human A875 cells assessed as inhibition of cell proliferation after 72 hrs by MTS assay. The data set is classed as functional, cell-based. Conditions: A875, 72 h.
A further data set has as its system MDA-MB-231. The experiment in a line: Antiproliferative activity against human MDA-MB-231 cells assessed as inhibition of cell proliferation after 72 hrs by MTS assay. The data set is classed as functional, cell-based. The conditions noted are these: MDA-MB-231, 72 h.
The subject of another data set is A549. As to the kind of experiment: Antiproliferative activity against human A549 cells assessed as inhibition of cell proliferation after 72 hrs by MTS assay. The data set is classed as functional, cell-based. The conditions noted are these: A549, 72 h.
The target of the next data set is BIR2 domain of XIAP (Homo sapiens, UniProt P98170, C202A/C213G). The experiment in a line: Inhibition of XIAP BIR2-3 (124 to 356 residues) C202A/C213G mutant (unknown origin) in human THP1 cells using fluoresceinated caspase-3 substrate by caspase-3 rescue assay. It counts as cell-based, THP-1.
Chain of BIR2 domain of XIAP (P98170 whole entry C202A/C213G, looked up, the tested form may be a part): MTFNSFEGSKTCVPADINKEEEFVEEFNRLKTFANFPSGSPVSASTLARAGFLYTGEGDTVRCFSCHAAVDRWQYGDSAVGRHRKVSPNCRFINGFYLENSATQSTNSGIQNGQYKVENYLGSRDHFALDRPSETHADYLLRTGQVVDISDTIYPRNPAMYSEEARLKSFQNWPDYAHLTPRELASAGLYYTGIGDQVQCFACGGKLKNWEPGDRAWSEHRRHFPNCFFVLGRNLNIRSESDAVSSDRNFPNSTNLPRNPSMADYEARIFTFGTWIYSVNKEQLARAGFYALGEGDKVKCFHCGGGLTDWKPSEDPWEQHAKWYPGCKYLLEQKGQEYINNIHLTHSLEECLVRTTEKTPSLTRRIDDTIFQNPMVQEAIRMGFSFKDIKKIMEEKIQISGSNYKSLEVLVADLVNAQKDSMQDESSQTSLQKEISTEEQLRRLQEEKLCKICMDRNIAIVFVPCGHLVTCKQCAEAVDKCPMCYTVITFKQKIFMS
The nature of data set [4]: Mean residence time in Balb/C mouse at 1 mg/kg, iv administered as single dose by LC-MS/MS method. It counts as ADME, organism-based. Set-up: dose 1 mg/kg, route intravenous. The conditions noted are these: in vivo. In a few lines:
(§1)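 Mice received one intravenous dose, and parent compound levels in blood were monitored over time. Plasma pharmacokinetic parameters were derived from these concentration–time profiles.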

Data set [5] concerns the target Baculoviral IAP repeat-containing protein 2 (Homo sapiens, UniProt Q13490). As to the kind of experiment: Inhibition of cIAP1 BIR2-3 (154 to 352 residues) (unknown origin) fluoresceinated dimeric SMAC peptide based fluorescence polarization assay.
The test system of data set [6] is Mus musculus. As to the kind of experiment: AUClast in Balb/C mouse at 1 mg/kg, iv administered as single dose by LC-MS/MS method. It counts as ADME, organism-based, Plasma. Set-up: time 0 - last, dose 1 mg/kg, route intravenous. Conditions: in vivo. In a few lines: as §1
Data set [7] in a line: Volume of distribution at steady state in Balb/C mouse at 1 mg/kg, iv administered as single dose by LC-MS/MS method. Conditions: in vivo, read-out: Vdss. The data set is classed as ADME, organism-based. More on the design: dose 1 mg/kg, route intravenous. An outline of the steps: as §1
Data set [8] can be described thus: Half life in Balb/C mouse at 1 mg/kg, iv administered as single dose by LC-MS/MS method. Conditions: in vivo. More on the design: dose 1 mg/kg, route intravenous. It counts as ADME, organism-based. In a few lines:
as §1

The subject of data set [9] is Mus musculus. The experiment in a line: AUClast in Balb/C mouse at 0.2 mg/kg, iv administered as single dose by LC-MS/MS method. The data set is classed as ADME, organism-based, Plasma. Set-up: dose 0.2 mg/kg, route intravenous, time 0 - last. The conditions noted are these: in vivo. An outline of the steps: as §1
Data set [10] can be described thus: Volume of distribution at steady state in Balb/C mouse at 0.2 mg/kg, iv administered as single dose by LC-MS/MS method. It counts as ADME, organism-based. More on the design: dose 0.2 mg/kg, route intravenous. Conditions: in vivo, read-out: Vdss. An outline of the steps:
as §1

Data set [11] can be described thus: Mean residence time in Balb/C mouse at 0.2 mg/kg, iv administered as single dose by LC-MS/MS method. Set-up: dose 0.2 mg/kg, route intravenous. Conditions: in vivo. The data set is classed as ADME, organism-based. An outline of the steps: as §1
Data set [12] is described as follows: Half life in Balb/C mouse at 0.2 mg/kg, iv administered as single dose by LC-MS/MS method. The conditions noted are these: in vivo. The data set is classed as ADME, organism-based. More on the design: dose 0.2 mg/kg, route intravenous. An outline of the steps:
as §1

pEC50, pIC50: −log10 of the molar value. Numbered stars: 1 amine (or outer) side, 2 acyl side, 3 side chain; on linkers, the order of the positions; unused ones are H or OH. Bridge positions count the residues as written; N and C are the ends. Square brackets hold non-standard residues; d marks the D form. Peptide text beside a SMILES is read from it. * marks the point of attachment. X1 = O=C(O)CN(CCN[*:1])CCn1cc(CCC(=O)[*:2])nn1; NMeA = CN[C@@H](C)C(=O)O; Pra = C#CC[C@H](N)C(=O)O; X2 = [N-]=[N+]=NCC* A value given as a limit tells only on which side of the number the result lay.

Chain of E3 ubiquitin-protein ligase XIAP (P98170 whole entry, looked up, the tested form may be a part): as the sequence (P98170 whole entry C202A/C213G, looked up, the tested form may be a part) above, with A202C, G213C counted along it
Chain of Baculoviral IAP repeat-containing protein 2 (Q13490 whole entry, the tested form may be a part): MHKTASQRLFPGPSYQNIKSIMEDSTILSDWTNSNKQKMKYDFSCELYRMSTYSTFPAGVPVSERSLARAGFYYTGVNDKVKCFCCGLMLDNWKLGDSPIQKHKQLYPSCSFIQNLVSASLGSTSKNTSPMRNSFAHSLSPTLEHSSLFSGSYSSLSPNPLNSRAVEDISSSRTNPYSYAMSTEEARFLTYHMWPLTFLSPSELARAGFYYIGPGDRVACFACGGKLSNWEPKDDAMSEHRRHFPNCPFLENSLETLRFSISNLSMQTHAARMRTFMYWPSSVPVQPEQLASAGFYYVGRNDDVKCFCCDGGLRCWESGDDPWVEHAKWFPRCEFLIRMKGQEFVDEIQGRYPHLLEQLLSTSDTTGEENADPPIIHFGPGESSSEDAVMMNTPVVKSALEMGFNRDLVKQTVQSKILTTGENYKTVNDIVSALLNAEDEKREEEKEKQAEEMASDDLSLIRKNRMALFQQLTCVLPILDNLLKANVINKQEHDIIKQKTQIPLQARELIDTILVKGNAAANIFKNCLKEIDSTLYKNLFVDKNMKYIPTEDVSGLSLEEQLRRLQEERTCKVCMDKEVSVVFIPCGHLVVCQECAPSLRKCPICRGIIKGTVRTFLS

What is called pIC50 is −log10 of the IC50, conventionally taken in molar units. For `CN[C@@H](C)C(=O)N[C@H]1Cc2ccc(cc2)OCc2cn(nn2)CCOc2ccc(cc2)C[C@H](C(=O)O)NC(=O)[C@H](Cc2ccccc2)NC(=O)[C@@H]2CCCN2C1=O`, the pIC50 in data set [1] was 5.54; in [2], 5.10.
With `CN[C@@H](C)C(=O)N[C@H]1CCCCNC(=O)CCc2cn(nn2)CCOc2ccc(cc2)C[C@@H](C(=O)O)NC(=O)[C@H](Cc2ccccc2)NC(=O)[C@@H]2CCCN2C1=O`, the figures for the pIC50 in data set [1] and in data set [2] were 5.83 and under 4.73, respectively.
The corresponding values for `CN[C@@H](C)C(=O)N[C@H]1Cc2cn(nn2)CCOc2ccc(cc2)C[C@@H](C(=O)O)NC(=O)[C@H](Cc2ccccc2)NC(=O)[C@@H]2CCCN2C1=O` are 5.88 and under 4.73.
The corresponding values for `CN[C@@H](C)C(=O)N[C@H]1Cc2ccc(cc2)OCc2cn(nn2)CCCOc2ccc(cc2)C[C@@H](C(=O)O)NC(=O)[C@H](Cc2ccccc2)NC(=O)[C@@H]2CCCN2C1=O` are 6.44 and 5.31.
Regarding `C#CC[C@H](NC(=O)[C@H](C)NC)C(=O)N1CCC[C@H]1C(=O)N[C@@H](Cc1ccccc1)C(=O)N[C@@H](Cc1ccc(OCCN=[N+]=[N-])cc1)C(=O)O` (H-[NMeA][Pra]PFY(X2)-OH), the figures for the pIC50 in [1] and in [2] were 6.74 and 6.27, respectively.
As usually defined, the pEC50 is −log10 of the EC50, conventionally taken in molar units. A high value points to a low EC50. Regarding `CN[C@@H](C)C(=O)N[C@H](C(=O)N1C[C@@H]2C[C@H]1C(=O)N[C@@H](Cc1ccc3ccccc3c1)C(=O)N[C@H](C(=O)O)Cc1ccc(cc1)OCc1cn(nn1)[C@H]1C[C@@H](C(=O)N[C@@H](Cc3ccc4ccccc4c3)C(=O)N[C@H](C(=O)O)Cc3ccc(cc3)OCc3cn2nn3)N(C(=O)[C@@H](NC(=O)[C@H](C)NC)C(C)C)C1)C(C)C`, the pIC50 was 6.66 in [3]; 7.09 in the data set with MDA-MB-231; 7.40 in data set [1]; 6.48 in data set [2]; under 4.60 in the data set with A549. Also, the pEC50 at BIR2 domain of XIAP was 7.23.
For the molecule `CN[C@@H](C)C(=O)N[C@H](C(=O)N1C[C@@H]2C[C@H]1C(=O)N[C@@H](Cc1cccc3ccccc13)C(=O)N[C@H](C(=O)O)Cc1ccc(cc1)OCc1cn(nn1)[C@H]1C[C@@H](C(=O)N[C@@H](Cc3cccc4ccccc34)C(=O)N[C@H](C(=O)O)Cc3ccc(cc3)OCc3cn2nn3)N(C(=O)[C@@H](NC(=O)[C@H](C)NC)C(C)C)C1)C(C)C`, the pIC50 was 6.37 in data set [3]; 6.71 with MDA-MB-231; 7.54 in data set [1]; 6.66 in [2]; under 4.60 in the data set on A549. Moreover, at BIR2 domain of XIAP, the pEC50 was 7.47.
For the molecule `CN[C@@H](C)C(=O)N[C@H](C(=O)N1C[C@@H]2C[C@H]1C(=O)N[C@@H](Cc1ccccc1)C(=O)N[C@H](C(=O)O)Cc1ccc(cc1)OCc1cn(nn1)[C@H]1C[C@@H](C(=O)N[C@@H](Cc3ccccc3)C(=O)N[C@H](C(=O)O)Cc3ccc(cc3)OCc3cn2nn3)N(C(=O)[C@@H](NC(=O)[C@H](C)NC)C(C)C)C1)C(C)C`, the pIC50 in data set [3] is 5.37; in the data set with MDA-MB-231 it was 5.53; in data set [1], 7.17; in data set [2] it was 8.52; with A549 it was under 4.60. This molecule also gave a pEC50 on BIR2 domain of XIAP of 7.35.
By MRT is commonly meant the average time that molecules of a dose stay in the body. What is called half-life is the time in which the quantity being followed falls by half. A low value points to fast loss. For the molecule `CN[C@@H](C)C(=O)N[C@H](C(=O)N1C[C@@H]2C[C@H]1C(=O)N[C@@H](Cc1ccc3ccccc3c1)C(=O)N[C@H](C(=O)O)Cc1cn(nn1)[C@H]1C[C@@H](C(=O)N[C@@H](Cc3ccc4ccccc4c3)C(=O)N[C@H](C(=O)O)Cc3cn2nn3)N(C(=O)[C@@H](NC(=O)[C@H](C)NC)C(C)C)C1)C(C)C`, the pIC50 was 5.21 in [3]; 5.70 in the data set on MDA-MB-231; 7.19 in data set [1]; 6.52 in data set [2]; 8.52 in [5]; under 4.60 with A549. For the same molecule, the mean residence time MRT in data set [4] was found to be 0.25 h. For the same molecule, in the data set with Mus musculus [6], the AUClast was found to be 1070 ng·h/mL. Besides, the pEC50 at BIR2 domain of XIAP is 7.31. Besides, in data set [7], the Vd was found to be 0.18 L/kg. In [8], this molecule showed a half-life of 9.6 min.
`CN[C@@H](C)C(=O)N[C@H](C(=O)N1C[C@@H]2C[C@H]1C(=O)N[C@@H](Cc1ccc3ccccc3c1)C(=O)N[C@H](C(=O)O)Cc1ccc(cc1)OCc1cn2nn1)C1CCCCC1`: the pIC50 in [1] is 6.63; in data set [2] it was 5.64.
For the molecule `CN[C@@H](C)C(=O)N[C@H](C(=O)N1C[C@@H]2C[C@H]1C(=O)N[C@@H](Cc1ccccc1)C(=O)N[C@H](C(=O)O)Cc1ccc(cc1)OCc1cn2nn1)C(C)C`, the pIC50 is under 5.00 in data set [3]; 4.90 with MDA-MB-231; 6.80 in data set [1]; 6.86 in data set [2]; under 4.60 in the data set on A549. The same molecule had a pEC50 at BIR2 domain of XIAP of 5.85.
Consider `CN[C@@H](C)C(=O)N[C@H](C(=O)N1C[C@@H]2C[C@H]1C(=O)N[C@@H](Cc1ccccc1)C(=O)N[C@@H](C(=O)O)Cc1ccc(cc1)NC(=O)CCc1cn2nn1)C(C)C`, for which the results for the pIC50 in [1] and in [2] were 6.63 and under 4.73, respectively.
In the case of `CN[C@@H](C)C(=O)N[C@H](C(=O)N1C[C@@H]2C[C@H]1C(=O)N[C@@H](Cc1ccc3ccccc3c1)C(=O)N[C@H](C(=O)O)Cc1ccc(cc1)OCc1cn(nn1)[C@H]1C[C@@H](C(=O)N[C@@H](Cc3ccc4ccccc4c3)C(=O)N[C@H](C(=O)O)Cc3ccc(cc3)OCc3cn2nn3)N(C(=O)[C@@H](NC(=O)[C@H](C)NC)C2CCCCC2)C1)C1CCCCC1`, the pIC50 was 7.08 in data set [3], 7.85 in the data set on MDA-MB-231, 6.13 in data set [2] and under 4.60 in the data set with A549. This molecule had an AUClast in the data set with Mus musculus [9] of 457 ng·h/mL. The Vd in data set [10] is 0.7 L/kg. This molecule yielded an MRT in [11] of 2.5 h. In data set [12], this molecule had a half-life of 1.9 h.
Regarding `CN[C@@H](C)C(=O)N[C@H](C(=O)N1C[C@@H]2C[C@H]1C(=O)N[C@@H](Cc1ccc3ccccc3c1)C(=O)N[C@H](C(=O)O)Cc1ccc(cc1)OCc1cn2nn1)C(C)(C)C`, the pIC50 was 6.67 in data set [1] and 6.08 in data set [2].
Consider `CN[C@@H](C)C(=O)N[C@H](C(=O)N1C[C@@H]2C[C@H]1C(=O)N[C@@H](Cc1ccccc1)C(=O)N[C@H](C(=O)O)Cc1ccc(cc1)NC(=O)CCc1cn2nn1)C(C)C`, for which the pIC50 is 6.96 in data set [1] and 5.71 in [2]. The same molecule gave a pEC50 at BIR2 domain of XIAP of 5.17.
Regarding `CN[C@@H](C)C(=O)N[C@H]1CCCCNC(=O)CCc2cn(nn2)CCN(CC(=O)O)CCNC(=O)[C@H](Cc2ccccc2)NC(=O)[C@@H]2CCCN2C1=O` (H-[NMeA]KPF[X1]; lactam 2-C), the pIC50 in data set [1] was 6.05; in [2], under 4.73.
In the case of `CN[C@@H](C)C(=O)N[C@H](C(=O)N1C[C@@H]2C[C@H]1C(=O)N[C@@H](Cc1ccccc1)C(=O)N[C@H](C(=O)O)Cc1ccc(cc1)NC(=O)CCc1cn(nn1)[C@H]1C[C@@H](C(=O)N[C@@H](Cc3ccccc3)C(=O)N[C@H](C(=O)O)Cc3ccc(cc3)NC(=O)CCc3cn2nn3)N(C(=O)[C@@H](NC(=O)[C@H](C)NC)C(C)C)C1)C(C)C`, the pIC50 is 5.10 in the data set with MDA-MB-231, 7.33 in data set [1], 8.22 in data set [2] and under 4.60 with A549. At BIR2 domain of XIAP, this molecule showed a pEC50 of 7.15.
With `CN[C@@H](C)C(=O)N[C@H]1CCCCNC(=O)CCc2cn(nn2)CCCC[C@@H](C(=O)O)NC(=O)[C@H](Cc2ccccc2)NC(=O)[C@@H]2CCCN2C1=O`, the results for the negative-log IC50 (pIC50) in [1] and in data set [2] were 5.87 and under 4.73, respectively.
